{"source": "ChEMBL document CHEMBL1135421", "about": "“2-(Anilinomethyl)imidazolines as alpha1 adrenergic receptor agonists: the discovery of alpha1a subtype selective 2'-alkylsulfonyl-substituted analogues” (J Med Chem, 2002)", "key": {"[1]": {"molecular_target": "T1, Alpha-1B adrenergic receptor (Homo sapiens) (UniProt P35368)", "T1 sequence (whole entry)": "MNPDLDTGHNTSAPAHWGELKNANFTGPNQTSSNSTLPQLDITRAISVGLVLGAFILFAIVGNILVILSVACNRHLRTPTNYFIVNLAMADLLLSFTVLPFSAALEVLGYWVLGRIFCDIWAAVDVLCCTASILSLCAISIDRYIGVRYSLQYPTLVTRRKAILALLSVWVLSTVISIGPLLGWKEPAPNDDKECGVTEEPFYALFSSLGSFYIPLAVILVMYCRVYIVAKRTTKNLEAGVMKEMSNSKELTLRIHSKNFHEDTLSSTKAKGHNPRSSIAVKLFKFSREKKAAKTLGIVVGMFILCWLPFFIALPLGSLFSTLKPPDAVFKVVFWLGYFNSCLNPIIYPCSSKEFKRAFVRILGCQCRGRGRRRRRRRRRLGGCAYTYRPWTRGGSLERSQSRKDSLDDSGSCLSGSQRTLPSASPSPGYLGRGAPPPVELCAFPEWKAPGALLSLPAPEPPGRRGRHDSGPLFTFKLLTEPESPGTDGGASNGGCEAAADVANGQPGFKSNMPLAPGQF", "experiment": "Agonist potency at Alpha-1B adrenergic receptor assayed in rat-1 fibroblasts expressing human Alpha-1B adrenergic receptor", "format": "functional", "summary_of_the_method": "(§1)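 Rat-1 fibroblasts expressing human α1a/α1b/α1d, grown in DMEM with 10% heat-inactivated FBS and 0.6 mg/mL G418, plated 6000 cells/well and cultured 48 h at 37 °C. Loaded 2 h at 37 °C with Calcium Green (4 μM), 0.2% pluronic acid and 2.5 mM probenecid in HEPES buffer pH 7.4. FLIPR read at room temperature: 10 s baseline, then 50 s after compound. 11-point curves as % of 40 μM phenylephrine response, top concentration typically 5 μM.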"}, "[2]": {"molecular_target": "T2, Alpha-2C adrenergic receptor (Homo sapiens) (UniProt P18825)", "T2 sequence (whole entry)": "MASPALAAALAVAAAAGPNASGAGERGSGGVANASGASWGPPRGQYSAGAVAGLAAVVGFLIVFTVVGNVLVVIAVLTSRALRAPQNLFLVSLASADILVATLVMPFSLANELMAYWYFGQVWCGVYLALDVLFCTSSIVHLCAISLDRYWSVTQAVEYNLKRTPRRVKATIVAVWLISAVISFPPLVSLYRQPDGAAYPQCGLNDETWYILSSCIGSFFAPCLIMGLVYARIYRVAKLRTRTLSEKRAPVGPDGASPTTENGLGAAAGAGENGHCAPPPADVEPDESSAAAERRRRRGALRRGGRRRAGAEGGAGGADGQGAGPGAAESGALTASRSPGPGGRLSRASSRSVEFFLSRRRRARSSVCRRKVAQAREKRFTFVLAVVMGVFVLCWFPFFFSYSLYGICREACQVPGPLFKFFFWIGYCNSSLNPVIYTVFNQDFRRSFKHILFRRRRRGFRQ", "experiment": "Agonist potency at Alpha-2C adrenergic receptor assayed in CHO cells expressing human Alpha-2C adrenergic receptor", "format": "functional, cell-based"}, "[3]": {"molecular_target": "T3, Alpha-1D adrenergic receptor (Homo sapiens, UniProt P25100)", "T3 sequence (P25100 whole entry)": "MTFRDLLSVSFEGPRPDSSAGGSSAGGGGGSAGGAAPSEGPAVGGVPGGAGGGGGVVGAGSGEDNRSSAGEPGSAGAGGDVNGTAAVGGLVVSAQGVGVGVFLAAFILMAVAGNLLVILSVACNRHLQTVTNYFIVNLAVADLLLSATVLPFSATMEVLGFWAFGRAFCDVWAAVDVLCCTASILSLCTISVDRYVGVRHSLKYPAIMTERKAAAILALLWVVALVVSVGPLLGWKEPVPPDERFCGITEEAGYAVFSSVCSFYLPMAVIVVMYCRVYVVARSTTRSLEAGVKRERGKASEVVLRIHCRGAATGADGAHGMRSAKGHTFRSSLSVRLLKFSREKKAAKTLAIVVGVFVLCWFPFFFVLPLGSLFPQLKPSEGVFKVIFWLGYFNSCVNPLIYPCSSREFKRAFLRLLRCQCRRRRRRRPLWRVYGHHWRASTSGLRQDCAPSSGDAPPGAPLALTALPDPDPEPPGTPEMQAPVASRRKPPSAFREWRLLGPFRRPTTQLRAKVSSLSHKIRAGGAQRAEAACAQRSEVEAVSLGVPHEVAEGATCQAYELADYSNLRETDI", "experiment": "Agonist potency at Alpha-1D adrenergic receptor assayed in rat-1 fibroblasts expressing human alpha1d", "format": "functional", "summary_of_the_method": "(§2)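 Human α1a, α1b or α1d receptors expressed in Rat-1 fibroblasts (DMEM, 10% heat-inactivated FBS, 0.6 mg/mL G418). Cells were plated at 6000/well and grown 48 h at 37 °C. They were loaded 2 h at 37 °C with Calcium Green (4 μM), pluronic acid 0.2% and probenecid 2.5 mM in HEPES buffer pH 7.4, then read by FLIPR at room temperature: 10 s baseline, 50 s after compound. 11-point curves were expressed as % of the 40 μM phenylephrine response; top concentration typically 5 μM.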"}, "[4]": {"molecular_target": "T4, Alpha-2C adrenergic receptor (Homo sapiens, UniProt P18825)", "T4 sequence (P18825 whole entry)": "T2 sequence (whole entry)", "experiment": "Agonist potency at Alpha-2C adrenergic receptor expressed in CHO cells", "format": "functional, cell-based"}, "[5]": {"molecular_target": "T5, Alpha-1A adrenergic receptor (Homo sapiens, UniProt P35348)", "T5 sequence (P35348 whole entry)": "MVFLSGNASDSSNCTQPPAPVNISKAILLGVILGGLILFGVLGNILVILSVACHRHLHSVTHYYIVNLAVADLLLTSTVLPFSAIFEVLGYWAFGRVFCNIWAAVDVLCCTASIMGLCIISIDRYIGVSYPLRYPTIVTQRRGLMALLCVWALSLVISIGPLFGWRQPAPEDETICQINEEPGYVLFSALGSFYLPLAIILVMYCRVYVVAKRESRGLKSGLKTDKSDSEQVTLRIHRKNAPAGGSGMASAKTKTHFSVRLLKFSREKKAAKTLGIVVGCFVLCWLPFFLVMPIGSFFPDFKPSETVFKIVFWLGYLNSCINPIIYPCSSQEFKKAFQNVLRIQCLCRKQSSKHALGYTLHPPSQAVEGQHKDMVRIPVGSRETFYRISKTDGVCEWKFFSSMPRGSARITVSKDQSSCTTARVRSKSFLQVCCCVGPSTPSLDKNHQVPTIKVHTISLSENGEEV", "experiment": "Agonist potency at Alpha-1 adrenergic receptor assayed in rat-1 fibroblasts expressing human Alpha-1A", "format": "functional", "summary_of_the_method": "as §2"}, "[6]": {"molecular_target": "T5, Alpha-1A adrenergic receptor", "experiment": "Agonist potency at Alpha-1 adrenergic receptor assayed in rat-1 fibroblasts expressing human Alpha-1 adrenergic receptor", "format": "functional", "summary_of_the_method": "as §2"}, "[7]": {"molecular_target": "T3, Alpha-1D adrenergic receptor", "experiment": "Agonist potency at aAlpha-1D adrenergic receptor assayed in rat-1 fibroblasts expressing human Alpha-1D adrenergic receptor", "format": "functional", "summary_of_the_method": "as §2"}, "[8]": {"molecular_target": "T3, Alpha-1D adrenergic receptor", "experiment": "Agonist potency at Alpha-1D adrenergic receptor assayed in rat-1 fibroblasts", "format": "functional", "summary_of_the_method": "as §1"}, "[9]": {"molecular_target": "T2, Alpha-2C adrenergic receptor (Homo sapiens)", "experiment": "Efficacy as percentage of the maximal effect observed for nonselective agonist UK-14304 in CHO cells expressing human Alpha-2A adrenergic receptor", "format": "functional, cell-based", "summary_of_the_method": "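Human α2A receptor in CHO cells, cAMP assay. Cells were preincubated with compound or UK14304 for 30 min at 37 °C with IBMX 300 μM. […] Efficacy is relative to the UK14304 maximum.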"}, "[10]": {"molecular_target": "T6, Alpha-1A adrenergic receptor (Homo sapiens) (UniProt P35348)", "T6 sequence (whole entry)": "T5 sequence (P35348 whole entry)", "experiment": "Efficacy as % of the maximal effect observed for nonselective agonist phenylephrine in rat-1 fibroblasts expressing human alpha1", "format": "functional", "summary_of_the_method": "as §1"}}}
{"smiles": "CCCS(=O)(=O)c1ccccc1NCC1=NCCN1", "values": [{"measurement": "pEC5", "setting": "[1]", "value": "< 4"}, {"measurement": "pEC5", "setting": "[2]", "value": 5.5}]}
{"smiles": "C[S+]([O-])c1ccccc1NCC1=NCCN1", "note": "(centres undefined)", "values": [{"measurement": "EC50", "setting": "[3]", "value": "> 100", "unit": "µM"}, {"measurement": "EC50", "setting": "[4]", "value": "> 10000", "unit": "nM"}, {"measurement": "EC50", "setting": "[5]", "value": 490, "unit": "nM"}]}
{"smiles": "CS(=O)(=O)c1cc(F)ccc1NCC1=NCCN1", "values": [{"measurement": "EC50", "setting": "[6]", "value": 437, "unit": "nM"}, {"measurement": "EC50", "setting": "[7]", "value": "> 100", "unit": "µM"}, {"measurement": "EC50", "setting": "[4]", "value": "> 10000", "unit": "nM"}]}
{"smiles": "CSc1ccccc1NCC1=NCCN1", "values": [{"measurement": "EC50", "setting": "[8]", "value": 8.91, "unit": "nM"}, {"measurement": "EC50", "setting": "[4]", "value": 5.62, "unit": "nM"}]}
{"smiles": "CSc1c(F)cccc1NCC1=NCCN1", "values": [{"measurement": "EC50", "setting": "[4]", "value": 15.8, "unit": "nM"}]}
{"smiles": "CC(C)S(=O)(=O)c1ccccc1NCC1=NCCN1", "values": [{"measurement": "EC50", "setting": "[4]", "value": "> 10000", "unit": "nM"}, {"measurement": "Max", "setting": "[9]", "value": 14, "unit": "%"}]}
{"smiles": "CCS(=O)(=O)c1ccccc1NCC1=NCCN1", "values": [{"measurement": "EC50", "setting": "[4]", "value": 5010, "unit": "nM"}]}
{"smiles": "CC(C)Sc1ccccc1NCC1=NCCN1", "values": [{"measurement": "EC50", "setting": "[4]", "value": 28.2, "unit": "nM"}]}
{"smiles": "CS(=O)(=O)c1c(F)cccc1NCC1=NCCN1", "values": [{"measurement": "Max", "setting": "[10]", "value": 93, "unit": "%"}, {"measurement": "EC50", "setting": "[4]", "value": 501, "unit": "nM"}]}
{"smiles": "CS(=O)(=O)c1ccccc1NCC1=NCCN1", "values": [{"measurement": "EC50", "setting": "[3]", "value": "> 100", "unit": "µM"}, {"measurement": "EC50", "setting": "[5]", "value": 56.2, "unit": "nM"}]}
